Test results: ChEMBL document CHEMBL4428136, “Cell Active Hydroxylactam Inhibitors of Human Lactate Dehydrogenase with Oral Bioavailability in Mice” (ACS Med Chem Lett, 2016)
Each block holds one molecule with its values, some of them ahead of it.

Key:
[1] = Cmax in CD-1 mouse at 200 mg/kg, po administered as suspension by LC-MS/MS analysis; assay type: ADME, organism-based; set-up: dose 200 mg/kg, route oral; conditions: in vivo
[2] = Oral bioavailability in CD-1 mouse at 5 mg/kg; assay type: ADME, organism-based; conditions: in vivo
Outline: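 Bioavailability was derived from paired intravenous and oral administration in mice, with the oral dose at 5 mg/kg.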

[3] = AUC in CD-1 mouse at 200 mg/kg, po administered as suspension by LC-MS/MS analysis; assay type: ADME, organism-based; conditions: in vivo
[4] = AUC in CD-1 mouse at 50 mg/kg, po administered as suspension by LC-MS/MS analysis; assay type: ADME, organism-based; conditions: in vivo
[5] = Plasma clearance in CD-1 mouse at 1 mg/kg, iv administered as bolus by LC-MS/MS analysis; assay type: ADME, organism-based
[6] = Cmax in CD-1 mouse at 5 mg/kg, po administered as suspension by LC-MS/MS analysis; assay type: ADME, organism-based; set-up: dose 5 mg/kg, route oral; conditions: in vivo
[7] = Apparent permeability across apical to basolateral side in MDCK cells; assay type: ADME, cell-based, Canis lupus familiaris; conditions: dog
[8] = AUC in CD-1 mouse at 5 mg/kg, po administered as suspension by LC-MS/MS analysis; assay type: ADME, organism-based; conditions: in vivo
[9] = Cmax in CD-1 mouse at 50 mg/kg, po administered as suspension by LC-MS/MS analysis; assay type: ADME, organism-based; set-up: dose 50 mg/kg, route oral; conditions: in vivo
[10] = AUC in CD-1 mouse at 1 mg/kg, iv administered as bolus by LC-MS/MS analysis; assay type: ADME, organism-based; conditions: in vivo
[11] = Protein binding in CD-1 mouse plasma; assay type: ADME, cell-free; conditions: read-out: PPB (converted)
[12] = Half life in CD-1 mouse at 1 mg/kg, iv administered as bolus by LC-MS/MS analysis; assay type: ADME, organism-based; conditions: in vivo
[13] = Cmax in CD-1 mouse at 1 mg/kg, iv administered as bolus by LC-MS/MS analysis; assay type: ADME, organism-based; set-up: dose 1 mg/kg, route intravenous; conditions: in vivo
[14] = Lipophilicity, log D of the compound at pH 7.4 by high throughput method; assay type: physicochemical; conditions: buffer
[15] = Volume of distribution at steady state in CD-1 mouse at 1 mg/kg, iv administered as bolus by LC-MS/MS analysis; assay type: ADME, organism-based; conditions: in vivo, read-out: Vdss
[16] = AUC in CD-1 mouse at 100 mg/kg, po administered as suspension by LC-MS/MS analysis; assay type: ADME, organism-based; conditions: in vivo
[17] = Cmax in CD-1 mouse at 100 mg/kg, po administered as suspension by LC-MS/MS analysis; assay type: ADME, organism-based; set-up: dose 100 mg/kg, route oral; conditions: in vivo
[18] = biological target: L-lactate dehydrogenase B chain (Homo sapiens, UniProt P07195); test: Inhibition of human recombinant carboxy-terminal His-tagged LDHB by UV endpoint assay
L-lactate dehydrogenase B chain, sequence (P07195 whole entry): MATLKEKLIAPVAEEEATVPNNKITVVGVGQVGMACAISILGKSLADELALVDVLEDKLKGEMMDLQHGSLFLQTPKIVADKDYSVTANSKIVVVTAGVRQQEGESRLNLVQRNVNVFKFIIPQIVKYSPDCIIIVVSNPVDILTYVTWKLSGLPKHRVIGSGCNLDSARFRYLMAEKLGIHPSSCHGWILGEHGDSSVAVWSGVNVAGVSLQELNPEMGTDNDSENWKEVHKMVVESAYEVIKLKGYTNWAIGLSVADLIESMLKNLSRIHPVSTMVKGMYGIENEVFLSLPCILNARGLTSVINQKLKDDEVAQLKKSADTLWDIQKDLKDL

SMILES: COc1ccc(C2(c3ccsc3)CC(O)=C(Sc3ccccc3Cl)C(=O)N2)cc1 (stereo not given)
IC50 [18]: 210 nM

SMILES: O=C1NC(c2ccsc2)(c2ccccn2)CC(O)=C1Sc1ccccc1Cl (stereo not given)
IC50 [18]: > 10000 nM

SMILES: O=C1NC(c2ccccc2)(c2cscn2)CC(O)=C1Sc1ccccc1Cl (stereo not given)
IC50 [18]: 2300 nM

SMILES: N#CC1CCN(c2ccc(C3(c4ccsc4)CC(O)=C(Sc4ccccc4Cl)C(=O)N3)cc2)CC1 (stereo not given)
logD [14]: 0.8

SMILES: O=C1NC(c2ccsc2)(c2ccccc2F)CC(O)=C1Sc1ccccc1Cl (stereo not given)
IC50 [18]: 1800 nM

SMILES: N#Cc1ccc(C2(c3ccsc3)CC(O)=C(Sc3ccccc3Cl)C(=O)N2)cc1 (stereo not given)
IC50 [18]: 1100 nM

SMILES: O=C1NC(c2ccccc2)(c2ccsc2)CC(O)=C1Sc1ccccc1Cl (stereo not given)
Papp A→B [7]: 7.4 ×10⁻⁶ cm/s
logD [14]: 0.8

SMILES: CC1CN(c2ccc(C3(c4ccsc4)CC(O)=C(Sc4ccccc4Cl)C(=O)N3)cc2)CC(C)O1 (stereo not given)
Papp A→B [7]: 6 ×10⁻⁶ cm/s
fraction unbound [11]: < 0.001
logD [14]: 1.3

SMILES: O=C1NC(c2ccccc2)(c2ccccc2)CC(O)=C1Sc1ccccc1Cl
Papp A→B [7]: 9.4 ×10⁻⁶ cm/s
IC50 [18]: 2200 nM
fraction unbound [11]: 0.007
logD [14]: 1.4

SMILES: COC1CCN(c2ccc(C3(c4ccsc4)CC(O)=C(Sc4ccccc4Cl)C(=O)N3)cc2)CC1 (racemic)
logD [14]: 1.2

SMILES: O=C1NC(c2ccsc2)(c2cccc(NC3CCOCC3)c2)CC(O)=C1Sc1ccccc1Cl (racemic)
Papp A→B [7]: 0.5 ×10⁻⁶ cm/s
logD [14]: -0.3

SMILES: O=C1NC(c2ccsc2)(c2cccc(Nc3ccc(F)cc3)c2)CC(O)=C1Sc1ccccc1Cl (racemic)
Papp A→B [7]: 1 ×10⁻⁶ cm/s
fraction unbound [11]: < 0.001
logD [14]: 2.4

SMILES: O=C1NC(c2ccc(C3CCCCC3)cc2)(c2ccsc2)CC(O)=C1Sc1ccccc1Cl (racemic)
logD [14]: 3.5

Second part, the molecule after the results:

Cmax [1]: 440 µM
bioavailability [2]: 70%
AUC [3]: 403 µM·h
AUC [4]: 125 µM·h
clearance [5]: 21.1 mL/min/kg
Cmax [6]: 1.7 µM
Papp A→B [7]: 3.4 ×10⁻⁶ cm/s
AUC [8]: 5.1 µM·h
Cmax [9]: 60.7 µM
AUC [10]: 1.5 µM·h
fraction unbound [11]: 0.009
half-life [12]: 1 h
Cmax [13]: 2.5 µM
logD [14]: 0.6
Vd [15]: 1.4 L/kg
AUC [16]: 250 µM·h
Cmax [17]: 224 µM
SMILES: O=C1N[C@](c2ccc(N3CCOCC3)cc2)(c2ccsc2)CC(O)=C1Sc1ccccc1Cl

logD [14]: 0.4
SMILES: O=C1NC(c2ccc(N3CCOCC3=O)cc2)(c2ccsc2)CC(O)=C1Sc1ccccc1Cl (stereo not given)

logD [14]: 1.3
SMILES: CC1(C)CN(c2ccc(C3(c4ccsc4)CC(O)=C(Sc4ccccc4Cl)C(=O)N3)cc2)CCO1 (stereo not given)

logD [14]: 0.7
SMILES: O=C1NC(c2ccc(N3CCC4(CC3)COC4)cc2)(c2ccsc2)CC(O)=C1Sc1ccccc1Cl (stereo not given)

Papp A→B [7]: 1.7 ×10⁻⁶ cm/s
fraction unbound [11]: < 0.001
logD [14]: 2.1
SMILES: O=C1NC(c2ccc(N3CCCCC3)cc2)(c2ccsc2)CC(O)=C1Sc1ccccc1Cl (racemic)
